According to ChEMBL document CHEMBL1817591, “Novel benzofuroxan derivatives against multidrug-resistant Staphylococcus aureus strains: design using Topliss' decision tree, synthesis and biological assay” (2011):
In brackets after ≈: the same amount, converted by molar mass.

Key:
[1] = tested on: Staphylococcus aureus; test: Antibacterial activity against vancomycin-intermediate Staphylococcus aureus VISA3 at 2 times MIC of multidrug-resistant Staphylococcus aureus 3SP/R33 after 18 hrs by serial broth microdilution method; assay type: functional; settings: VISA3, 18 h
In short: (§1)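 Two-stage broth microdilution MIC in Tryptic Soy Broth, run in triplicate. Phase I used two-fold serial dilutions from DMSO/TSB 1:10 v/v stocks, with ampicillin and vancomycin as controls. The inoculum was 0.5 McFarland, diluted in saline and TSB. […] Phase II diluted a stock at twice the Phase I MIC across 11 columns.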

[2] = tested on: Staphylococcus aureus; test: Antibacterial activity against multidrug-resistant Staphylococcus aureus 3SP/R33 after 18 hrs by serial broth microdilution method; assay type: functional; settings: 3SP/R33, 18 h; in short: as §1

| Compound | MIC [1] | MIC [2] |
| --- | --- | --- |
| O=C(N/N=C/c1ccc2c(c1)no[n+]2[O-])c1ccc(Cl)c(Cl)c1 | 11.8 µg/mL | 7.5 µg/mL (≈ 21.4 µM) |
| O=C(N/N=C/c1ccc2c(c1)no[n+]2[O-])c1ccc(C(F)(F)F)cc1 | 13.1 µg/mL | 10 µg/mL (≈ 28.6 µM) |
| O=C(N/N=C/c1ccc2c(c1)no[n+]2[O-])c1ccccc1 | 16.2 µg/mL | 10 µg/mL (≈ 35.4 µM) |
| O=C(N/N=C/c1ccc2c(c1)no[n+]2[O-])c1ccc([N+](=O)[O-])c(C(F)(F)F)c1 | 11.4 µg/mL | 7.5 µg/mL (≈ 19 µM) |
| O=C(N/N=C/c1ccc2c(c1)no[n+]2[O-])c1ccc([N+](=O)[O-])cc1 | 21.9 µg/mL | 15 µg/mL (≈ 45.8 µM) |
| O=C(N/N=C/c1ccc2c(c1)no[n+]2[O-])c1ccc(Cl)cc1 | 15.3 µg/mL | 10 µg/mL (≈ 31.6 µM) |
| O=C(N/N=C/c1ccc2c(c1)no[n+]2[O-])c1ccc(Cl)cc1Cl | 17.7 µg/mL | 15 µg/mL (≈ 42.7 µM) |
| O=C(N/N=C/c1ccc2c(c1)no[n+]2[O-])c1ccc(Br)cc1 | 18 µg/mL | 10 µg/mL (≈ 27.7 µM) |
